# ChEMBL document CHEMBL1134278, “Design, synthesis, and biological activity of methoctramine-related polyamines as putative G(i) protein activators” (J Med Chem, 2001)
# Experiments:
# [1] = molecular target: T1, Muscarinic acetylcholine receptor M3 (Homo sapiens, UniProt P20309); test: Affinity for human M3 cloned muscarinic receptor subtype expressed in CHO-K1 cells at a concentration of 10 uM; assay type: cell-based
# Target sequence in this assay (P20309 whole entry, looked up): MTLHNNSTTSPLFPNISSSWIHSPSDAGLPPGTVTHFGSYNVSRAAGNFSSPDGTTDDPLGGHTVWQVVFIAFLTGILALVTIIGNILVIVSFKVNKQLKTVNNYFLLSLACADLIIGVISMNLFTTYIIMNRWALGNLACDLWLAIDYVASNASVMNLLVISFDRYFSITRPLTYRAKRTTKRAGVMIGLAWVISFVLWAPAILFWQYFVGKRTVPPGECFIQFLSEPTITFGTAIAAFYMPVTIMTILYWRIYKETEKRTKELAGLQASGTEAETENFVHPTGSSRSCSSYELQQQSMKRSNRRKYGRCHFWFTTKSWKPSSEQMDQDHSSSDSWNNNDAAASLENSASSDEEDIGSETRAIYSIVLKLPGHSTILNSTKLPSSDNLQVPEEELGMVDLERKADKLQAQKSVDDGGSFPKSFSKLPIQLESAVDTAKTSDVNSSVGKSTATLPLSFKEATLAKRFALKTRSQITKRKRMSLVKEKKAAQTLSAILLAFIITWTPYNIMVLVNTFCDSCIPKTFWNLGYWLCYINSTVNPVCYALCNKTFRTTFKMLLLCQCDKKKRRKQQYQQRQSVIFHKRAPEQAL
# [2] = molecular target: T2, Muscarinic acetylcholine receptor M1 (Homo sapiens) (UniProt P11229); test: Affinity for human M1 cloned muscarinic receptor subtype expressed in CHO-K1 cells at a concentration of 10 uM; assay type: cell-based
# T2 sequence (whole entry): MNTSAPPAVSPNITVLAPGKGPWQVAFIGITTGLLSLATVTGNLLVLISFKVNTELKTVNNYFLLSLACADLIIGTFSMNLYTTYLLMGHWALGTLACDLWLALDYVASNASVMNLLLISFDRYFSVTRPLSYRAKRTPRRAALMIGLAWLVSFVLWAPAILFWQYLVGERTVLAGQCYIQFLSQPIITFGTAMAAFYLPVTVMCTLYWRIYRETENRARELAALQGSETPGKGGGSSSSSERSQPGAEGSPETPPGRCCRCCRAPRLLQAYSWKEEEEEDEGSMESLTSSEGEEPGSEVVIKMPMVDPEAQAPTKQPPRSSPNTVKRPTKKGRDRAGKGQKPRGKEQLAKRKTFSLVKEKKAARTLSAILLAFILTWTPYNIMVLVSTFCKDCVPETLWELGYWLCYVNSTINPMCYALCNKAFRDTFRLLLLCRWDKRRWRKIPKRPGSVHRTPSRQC
# [3] = molecular target: T3, Muscarinic acetylcholine receptor M5 (Homo sapiens) (UniProt P08912); test: Affinity for human muscarinic acetylcholine receptor M5 subtype expressed in CHO-K1 cells at a concentration of 10 uM; assay type: cell-based
# T3 sequence (whole entry): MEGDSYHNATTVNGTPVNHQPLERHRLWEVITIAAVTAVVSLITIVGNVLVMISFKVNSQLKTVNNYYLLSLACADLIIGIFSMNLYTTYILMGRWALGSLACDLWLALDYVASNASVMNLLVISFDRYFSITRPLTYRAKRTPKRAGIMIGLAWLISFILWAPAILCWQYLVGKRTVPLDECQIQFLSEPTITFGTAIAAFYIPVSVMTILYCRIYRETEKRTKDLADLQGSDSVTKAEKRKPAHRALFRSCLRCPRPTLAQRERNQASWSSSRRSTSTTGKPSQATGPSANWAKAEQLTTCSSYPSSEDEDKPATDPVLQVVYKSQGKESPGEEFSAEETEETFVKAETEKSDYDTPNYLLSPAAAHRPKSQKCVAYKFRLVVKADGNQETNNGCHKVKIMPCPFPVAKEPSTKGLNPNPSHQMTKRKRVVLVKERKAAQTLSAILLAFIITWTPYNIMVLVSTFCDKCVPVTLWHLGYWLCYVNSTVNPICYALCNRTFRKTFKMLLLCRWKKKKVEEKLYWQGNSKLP
# Cavia porcellus [4] = organism: Cavia porcellus; test: Inotropic responses, induced by the compound in electrically paced (Hz) guinea pig left atria; assay type: functional
# Procedure, shortened: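 Left atria from guinea pig were electrically driven at 1 Hz, and negative inotropic effect was recorded. Cumulative concentration–response curves were run, with arecaidine propargyl ester (APE) as the muscarinic agonist reference. EC50 came from nonlinear regression curve fitting as the mean ± SE of at least four independent experiments.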
# Cavia porcellus [5] = organism: Cavia porcellus; test: Inotropic response relative to APE (APE = 100) in electrically paced (Hz) guinea pig left atria; assay type: functional
# [6] = molecular target: T4, Muscarinic acetylcholine receptor M4 (Homo sapiens) (UniProt P08173); test: Affinity for human M4 cloned muscarinic receptor subtype expressed in CHO-K1 cells at a concentration of 10 uM; assay type: cell-based
# T4 sequence (whole entry): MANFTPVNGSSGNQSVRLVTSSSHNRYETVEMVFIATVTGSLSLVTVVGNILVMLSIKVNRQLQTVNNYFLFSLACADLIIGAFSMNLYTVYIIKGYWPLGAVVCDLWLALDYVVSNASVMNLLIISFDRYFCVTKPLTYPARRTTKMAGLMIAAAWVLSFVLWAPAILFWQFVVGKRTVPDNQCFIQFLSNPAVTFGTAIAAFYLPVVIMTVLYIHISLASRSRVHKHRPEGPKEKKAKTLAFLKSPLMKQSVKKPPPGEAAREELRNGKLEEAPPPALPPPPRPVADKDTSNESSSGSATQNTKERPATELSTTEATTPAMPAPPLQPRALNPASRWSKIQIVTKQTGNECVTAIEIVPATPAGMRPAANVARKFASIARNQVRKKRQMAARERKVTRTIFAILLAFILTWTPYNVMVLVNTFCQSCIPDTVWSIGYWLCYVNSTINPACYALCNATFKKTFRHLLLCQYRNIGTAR
# [7] = molecular target: T5, Muscarinic acetylcholine receptor M2 (Homo sapiens) (UniProt P08172); test: Affinity for human muscarinic acetylcholine receptor M2 expressed in CHO-K1 cells at a concentration of 10 uM; assay type: cell-based
# T5 sequence (whole entry): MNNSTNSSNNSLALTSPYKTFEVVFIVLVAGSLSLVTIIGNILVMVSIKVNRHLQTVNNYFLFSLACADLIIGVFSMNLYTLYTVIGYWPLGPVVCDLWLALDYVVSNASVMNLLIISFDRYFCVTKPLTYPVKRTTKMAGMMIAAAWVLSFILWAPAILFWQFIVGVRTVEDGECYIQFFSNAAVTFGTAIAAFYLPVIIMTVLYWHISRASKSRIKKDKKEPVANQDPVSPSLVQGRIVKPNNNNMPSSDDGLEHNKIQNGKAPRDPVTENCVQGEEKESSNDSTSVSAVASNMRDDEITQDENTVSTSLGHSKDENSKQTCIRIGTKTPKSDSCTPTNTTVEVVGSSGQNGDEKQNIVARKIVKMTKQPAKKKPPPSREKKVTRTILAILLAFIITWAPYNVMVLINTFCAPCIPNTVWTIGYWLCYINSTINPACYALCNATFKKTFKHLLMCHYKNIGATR
# [8] = molecular target: T6, Muscarinic acetylcholine receptor M5 (Homo sapiens, UniProt P08912); test: Affinity for human muscarinic acetylcholine receptor M5 subtype expressed in CHO-K1 cells; assay type: cell-based
# T6 sequence (P08912 whole entry): T3 sequence (whole entry)
# Procedure, shortened: (§1)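 Radioligand displacement of [³H]NMS in CHO-K1 cells expressing human cloned muscarinic M1–M5 receptors. IC50 values were converted to Ki with the Cheng–Prusoff equation. Results are means ± SE of two to three experiments, each run in triplicate.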
# [9] = molecular target: T7, Muscarinic acetylcholine receptor M4 (Homo sapiens, UniProt P08173); test: Affinity for human M4 cloned muscarinic receptor subtype expressed in CHO-K1 cells; assay type: cell-based; procedure, shortened: as §1
# T7 sequence (P08173 whole entry): T4 sequence (whole entry)
# [10] = molecular target: T1, Muscarinic acetylcholine receptor M3; test: Affinity for human M3 cloned muscarinic receptor subtype expressed in CHO-K1 cells; assay type: cell-based; procedure, shortened: as §1
# Target sequence in this assay (P20309 whole entry): as the sequence (P20309 whole entry, looked up) above
# [11] = molecular target: T8, Muscarinic acetylcholine receptor M2 (Homo sapiens, UniProt P08172); test: Binding affinity against muscarinic acetylcholine receptor M2
# T8 sequence (P08172 whole entry): T5 sequence (whole entry)
# [12] = molecular target: T9, Muscarinic acetylcholine receptor M1 (Homo sapiens, UniProt P11229); test: Affinity for human M1 cloned muscarinic receptor subtype expressed in CHO-K1 cells; assay type: cell-based; procedure, shortened: as §1
# T9 sequence (P11229 whole entry): T2 sequence (whole entry)
# [13] = molecular target: T8, Muscarinic acetylcholine receptor M2; test: biochemical
# Cavia porcellus [14] = organism: Cavia porcellus; test: Antagonist affinity, in electrically paced (1 Hz) guinea pig left atria using N-dodecyl lysine amide as agonist
# Cavia porcellus [15] = organism: Cavia porcellus; test: Antagonist affinity, in electrically paced (1 Hz) guinea pig left atria using 1'-[8-(1-(2-methoxy -benzyl)-[4,4']bipiperidinyl)-octyl]-1-(2-methoxy-benzyl)-[4,4']biiperidinyl as agonist; assay type: functional
# Procedure, shortened: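 Driven guinea pig left atria paced at 1 Hz. Each antagonist was tested at one concentration, 0.1 µM, incubated 1 h. One tissue received the antagonist and a second untreated tissue served as control, each giving a cumulative agonist concentration–response curve. pK_B = −log{[antagonist]/(DR−1)}. Mean ± SE of four experiments.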
# Cavia porcellus [16] = organism: Cavia porcellus; test: Antagonist affinity, in electrically paced (1 Hz) guinea pig left atria using the APE as agonist; assay type: functional
# Procedure, shortened: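 Driven guinea pig left atria paced at 1 Hz, with cumulative agonist concentration–response curves. Each antagonist was tested at one concentration, 0.1 µM, incubated 1 h. pK_B was calculated from the dose ratio as −log{[antagonist]/(DR−1)}. Mean ± SE of four experiments.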
Structure (SMILES),Reduction [1],Reduction [2],Reduction [3],EC50 (Cavia porcellus [4]),Relative efficacy (Cavia porcellus [5]),Reduction [6],Reduction [7],further results
CCCCCCCCCCCCNC(CCCCN)C(N)=O (configuration not stated),17%,17%,24%,0.339 nM,82,0%,13%,
COc1ccccc1CN1CCC(C2CCNCC2)CC1,12%,22%,29%,0.525 nM,75,28%,49%,
COc1ccccc1CN1CCC(C2CCN(C)CC2)CC1,12%,17%,25%,0.603 nM,70,25%,35%,
COc1ccccc1CN1CCC(C2CCN(C(C)=O)CC2)CC1,,,,1.29 nM,79,,,
COc1ccccc1CN1CCC(C2CCN(CCCCCCCCN3CCC(C4CCN(Cc5ccccc5OC)CC4)CC3)CC2)CC1 [PIPERTRAMINE],,,,0.224 nM,84,,,Ki [8]: 105 nM; Ki [9]: 15.3 nM; Ki [10]: 422 nM; Ki [11]: 8.6 nM; Ki [12]: 19.8 nM
COc1ccccc1CN1CCC(C2CCN(C(=O)CCCCCCC(=O)N3CCC(C4CCN(Cc5ccccc5OC)CC4)CC3)CC2)CC1 [PIPERTRAMINE AMIDE],,,,0.398 nM,85,,,Ki [8]: 183 nM; Ki [9]: 16.6 nM; Ki [10]: 97.2 nM; Ki [13]: 9.2 nM; Ki [12]: 108 nM
CN1[C@@H]2CC[C@H]1C[C@@H](OC(=O)C(CO)c1ccccc1)C2 (some centres not stated) [ATROPINE],,,,,,,,pKB (Cavia porcellus [14]): 7.45; pKB (Cavia porcellus [15]): 7.18; pKB (Cavia porcellus [16]): 9.15
C#CCOC(=O)C1=CCCN(C)C1 [ARECAIDINE PROPARGYL ESTER],,,,7.08 nM,100,,,
